Bioassay records as filed in PubChem.
Most compounds without a hit are left out; they make up all but 2.2% or so of the library.
thrombin 1536: inhibitors of human thrombin; alpha-thrombin, Boc-VPR-AMC fluorogenic substrate cleavage; inhibition, % at 5 µM; actives 0.26% (n = 220,000); AID 1046;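 active means inhibition at or above 40%; inactive means inhibition below 40%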;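 further: 0% = enzyme with no compound and 100% = wells without enzyme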
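System: human alpha-thrombin protein; Compound dosing: one concentration per compound, 5 µM, with 0.2% DMSO; Timing: reaction at room temperature; Technique: AMC fluorescence, 355/460 nm; Controls: enzyme without compound as high, wells lacking enzyme as low.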
FXIIa inh 1536: blocks human coagulation factor XIIa protease activity | AID 800 | inhibition, % at 5 µM | actives 0.3% (n = 220,000) | P00748 | purified FXIIa, Boc-QGR-AMC fluorogenic substrate, 2 h; in the data active means inhibition above about 40%;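 further: 0% = enzyme with no compound and 100% = blank without enzyme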
hK5 inh: blocks human kallikrein 5 protease activity | Q9Y337 | recombinant hK5, fluorogenic AMC substrate cleavage | inhibition, % at 5 µM | actives 0.59% (n = 210,000);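 active means inhibition of 40% or more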;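 further: 0% = enzyme controls without compound and 100% = no-enzyme blanks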
Wee1 degr inh: human Wee1 degradation inhibition, primary screen; reporter increase, % at 5 µM; P30291; actives 1.2% (n = 220,000); HeLa Luc-Wee1K328M stability, luciferase luminescence; 100% = proteasome inhibitor MG132 effect;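 active means activation above the mean of all tested compounds plus 3 SD, set per screening run, cut at about 8.8% in these data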;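 further: cells exposed to compound for 20 h before luminescence read; 0% = DMSO alone and 100% = MG132 at 30 µM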
FXIa inh: inhibitors of human coagulation factor XIa; inhibition, % at 5 µM; actives 0.14% (n = 220,000); purified FXIa, Boc-Glu-Ala-Arg-AMC fluorogenic substrate; AID 798; P03951;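 active means inhibition of at least 40%; inactive means inhibition below 40%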;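 further: fluorescence of freed AMC excited at 355 nm; 0% = enzyme without compound and 100% = no enzyme blank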
The depositor's hits bear a star; / = no result given.

SMILES	thrombin 1536	FXIIa inh 1536	hK5 inh	Wee1 degr inh	FXIa inh
CC(=O)OCC(=O)[C@@]1(OC(C)=O)[C@@H](C)C[C@H]2[C@@H]3C[C@H](F)C4=CC(=O)C=C[C@]4(C)[C@@]3(F)[C@@H](O)C[C@@]21C	0	11	-10	1	3
COC(=O)c1ccccc1NC(=O)N1CCN(S(=O)(=O)c2ccc(Cl)cc2)CC1	20	7	102*	-2	-8
COCCNC(=O)C(c1ccc(C)cc1)N(C(=O)C(=O)NC1CCCC1)c1ccc2c(c1)OCCO2 (stereo not given)	2	11	-4	-1	0
O=C1CC(SCc2nc3ccccc3[nH]2)C(=O)N1c1cccc(Cl)c1 (stereo not given)	0	10	-7	7	-3
COc1ccc(-n2c(O)c(C=Nc3ccccc3)c3ccccc3c2=O)cc1	40*	9	3	-2	-2
Cc1cccc(Nc2nc(N)nc(CCl)n2)c1	49*	19	33	-1	30
C=CCc1ccc2oc(C(=O)OCC)cc(=O)c2c1O	-5	11	-5	10*	-1
CNC(=O)c1c(Cl)cnn1-c1ccc(C)cc1	1	13	/	6	4
CN(C)c1ccc(C(=O)OCC(=O)c2cccs2)cc1	-2	6	-12	9.0*	0
O=C(NCCCN1CCCC1)c1ccc2c(Cl)c3c(nc2c1)CCCC3	3	41*	1	0	-4
Cc1ccc(NS(=O)(=O)c2ccc(C(=O)OCC(=O)Nc3cc(C)on3)cc2)cc1	15	30	48*	4	102*
Cc1ccc2c(O)c(C)c(=O)[nH]c2n1	-11	5	0	-3	-3
Cc1ccc2nc(NC(=O)COC(=O)c3ccccn3)sc2c1	-17	8	-1	9.3*	-4
C/C(=N\O)C(C)NC(=O)c1ccccc1 (stereo not given)	0	20	-16	5	22
CCCOc1ccc(N2C(=O)C/C(=C\c3ccccc3)C2=O)cc1	2	9	2	0	2
COc1ccc(N(CN2C(=O)C3CCCCC3C2=O)C(=O)c2ccco2)cc1 (stereo not given)	3	4	-2	5	-1
CN(CCC#N)C(=O)CC(Cc1ccccc1)C1CCOC(C)(C)C1 (stereo not given)	0	2	0	4	-1
CCc1ccc(/C=C/C(=O)C2C(=O)c3ccccc3C2=O)cc1	0	12	-10	-2	6
CCOC(=O)C1=C(C)Nc2[nH]c(=O)[nH]c(=O)c2C1c1cccs1 (stereo not given)	3	12	-7	0	8
N/C(=N\OC(=O)c1ccco1)c1ccccn1	-4	10	5	10*	2
CCOC(=O)C1(C)NC(c2ccco2)C2C(=O)N(C)C(=O)C21 (stereo not given)	-9	6	2	-3	1
COC(=O)c1c(NC(=S)Nc2ccc(C(=O)N3CCOCC3)cc2)sc2c1CCC2	1	14	-14	1	-2
CC(=O)c1ccc(N2CCN(C(=O)CCCn3c(=S)[nH]c4cc5c(cc4c3=O)OCO5)CC2)cc1	4	11	-6	-1	4
CS(=O)(=O)N1CCN(Cc2ccc([N+](=O)[O-])cc2)CC1	10	37	51*	-2	33
COc1ccc(C2c3ccc(O)cc3Oc3ncn4nc(-c5ccccn5)nc4c32)cc1OC (stereo not given)	-2	7	-3	4	1
SMILES	thrombin 1536	FXIIa inh 1536	hK5 inh	Wee1 degr inh	FXIa inh
CCOC(=O)/C(C#N)=C/N=c1ccc(C)cn1C	12	104*	43*	-2	33
CC1CCCCN1S(=O)(=O)c1ccc2c(c1)CCN2C(=O)C1CCC1 (stereo not given)	1	10	6	8.8*	-22
COc1ccc(CC(NC(C)=O)C(=O)NC2CCN(c3nc(C)cc(C)c3C#N)CC2)c(OC)c1 (stereo not given)	0	10	2	9.4*	8
Oc1c(N=Nc2ccccc2)sc2ccccc12	-3	8	3	9.8*	3
Cc1ccc(S(=O)(=O)N2CCN=C2c2ccccc2)cc1C	24	17	45*	-2	22
CCN(CC)S(=O)(=O)c1cc(NC(=O)CSc2nnc(-c3cccs3)o2)ccc1C	20	15	-5	-1	2
O=C(CN1CCCCCC1)Nc1ccc(S(=O)(=O)N2CCOCC2)cc1	-11	6	-2	9.6*	-3
